Data set [1] in a line: Effect of pH on carbamate hydrolysis in 0.05 M buffer concentration at the pH 4.0, 25 degree C. It is filed as ADME. The gist of the method:
(§1)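 Bis-carbamate in acetonitrile–water (1:1; buffer added to a 0.5 mg/mL acetonitrile solution), 0.05 M buffer, ionic strength 0.136 (KCl), 25 ± 0.1 °C. Buffers: phosphate pH 2.0; citrate pH 3.0–3.5; succinate pH 4.0; acetate pH 5.0; phosphate pH 6.0–8.0; borate pH 9.0; carbonate pH 10.0. HPLC bis-carbamate peak-area loss, ln(area0/areat) vs time slope = kobs. Duplicates averaged.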

Data set [2] in a line: Effect of pH on carbamate hydrolysis in 0.05 M buffer concentration at the pH 8.0, 25 degree C. Format: ADME. The gist of the method:
as §1

A short description of data set [3]: Effect of phosphate buffer on carbamate hydrolysis in acetonitrile-water at the concentration of 0.025 M on pH 7.4, 25 degree C. Format: ADME. The gist of the method: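 Bis-carbamate in acetonitrile–water (1:1), 25 ± 0.1 °C. Citrate buffer at pH 3.0 or phosphate buffer at pH 7.4, at 0.01, 0.025 or 0.05 M, ionic strength 0.136 (KCl). Kinetics followed by HPLC as the decrease in bis-carbamate peak area. The regression slope of ln(area0/areat) vs time gave pseudo-first-order kobs. Duplicates averaged.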

Data set [4] can be described thus: Effect of Ionic strength on carbamate hydrolysis in acetonitrile-water at 0.05 M buffer concentration, pH 7.4,25 degree C. Format: ADME. The gist of the method:
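Bis-carbamate in acetonitrile–0.05 M phosphate buffer (1:1), pH 7.4, 25 °C, at varied ionic strength. Loss of bis-carbamate HPLC peak area tracked over time. Pseudo-first-order kobs taken from the ln(area0/areat) vs time slope.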

A short description of data set [5]: Half life at the buffer concentration of 0.05 M. Format: ADME.
Data set [6] in a line: Half life at the ionic strength. Format: ADME.
A short description of data set [7]: Half life at the pH 3.0. It is filed as ADME. The settings on record: buffer. The gist of the method: as §1
Data set [8] in a line: Half life at the pH 6.0. It is filed as ADME. The note with it: buffer. The gist of the method:
as §1

Data set [9] in a line: Half life at the pH 7.4. It is filed as ADME. The note with it: buffer.
The nature of data set [10]: Half life at the pH 8.0. It is filed as ADME. The settings on record: buffer.
Data set [11] can be described thus: Half life at the pH 9.0. Format: ADME. The settings on record: buffer. The gist of the method:
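Bis-carbamate hydrolysis in acetonitrile–water (1:1) with 0.05 M borate buffer (boric acid–NaOH), pH 9.0, ionic strength 0.136 adjusted with KCl, 25 °C, thermostated. Loss of the bis-carbamate peak area was tracked by HPLC. k_obs is the slope of ln(area0/areat) vs time. Values are averages of two determinations.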

The subject of data set [12] is L1210. Kind of data set: In vivo activity against murine L1210 tumor system at the dose of 166.7 mg/kg, activity expressed as KE. Format: functional, Mus musculus. The gist of the method: (§2)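 L1210 lymphocytic leukemia: ascitic fluid with ca. 10^6 cells injected ip into CD2F1 mice. Dosing started 24 h after inoculation and was repeated daily for five doses in total, from solutions or suspensions made fresh each day. Toxicity day survivors were scored on day 5. Body weight difference is day 5 minus day 1. %T/C is based on median survival time versus controls.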

The test system of data set [13] is L1210. Kind of data set: In vivo activity against murine L1210 tumor system at the dose of 100 mg/kg, activity expressed as %T/C. Format: functional, Mus musculus. The gist of the method:
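CD2F1 mice received ca. 10^6 L1210 cells in ascitic fluid ip. Treatment started 24 h after inoculation and was given daily for five doses in total. %T/C compares median survival time of treated and control animals.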

Data set [14] in a line: In vivo activity against murine M5076 tumor system at the dose of 60 mg/kg, activity expressed as KE. Format: functional, Mus musculus.
A short description of data set [15]: In vivo activity against murine M5076 tumor system at the dose of 21.6 mg/kg, activity expressed as %T/C. Format: functional, Mus musculus. The gist of the method: (§3)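 M5076: ascitic fluid with ca. 10^6 cells inoculated ip into CD2F1 mice. Dosing started 24 h after inoculation and was then given every 4 days for four doses in total, from solutions or suspensions made fresh each day. Toxicity day survivors were scored on day 5. Body weight difference is day 14 minus day 1. %T/C is based on median survival time versus controls.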

Data set [16] in a line: In vivo activity against murine M5076 tumor system at the dose of 36 mg/kg, activity expressed as %T/C. Format: functional, Mus musculus. The gist of the method:
as §3

Data set [17] concerns L1210. Kind of data set: In vivo activity against murine L1210 tumor system at the dose of 60 mg/kg, activity expressed as TDS; 6/6. It is filed as functional, Mus musculus. The gist of the method: as §2
A short description of data set [18]: In vivo activity against murine M5076 tumor system at the dose of 166.7 mg/kg, activity expressed as body weight difference; T-C. It is filed as functional, Mus musculus. The gist of the method:
as §3

Data set [19] can be described thus: In vivo activity against murine M5076 tumor system at the dose of 36 mg/kg, activity expressed as body weight difference; T-C. Format: functional, Mus musculus. The gist of the method:
as §3

The subject of data set [20] is P388. Kind of data set: In vivo activity against P388 Lymphocytic Leukemia in CD2F1 mice at the dose of 50 mg/kg, activity expressed as % T/C. It is filed as functional, Mus musculus. The gist of the method: (§4)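 CD2F1 mice were inoculated with ascitic fluid holding ca. 10^6 P388 cells. Drug was given daily from 24 h after inoculation, from solutions or suspensions made fresh each day, some as a saline suspension. TDS is survivors/initial animals on day 5. BWD is body weight on day 5 minus day 1. %T/C compares median survival of treated and control mice.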

Data set [21] relates to P388. Kind of data set: In vivo activity against P388 Lymphocytic Leukemia in CD2F1 mice at the dose of 12.5 mg/kg, activity expressed as TDS; 6/6. It is filed as functional, Mus musculus. The gist of the method: as §4
Data set [22] deals with P388. Kind of data set: In vivo activity against P388 Lymphocytic Leukemia in CD2F1 mice at the dose of 25 mg/kg, activity expressed as TDS; 6/6. It is filed as functional, Mus musculus. The gist of the method:
as §4

Data set [23] deals with P388. Briefly: In vivo activity against P388 Lymphocytic Leukemia in CD2F1 mice at the dose of 50 mg/kg, activity expressed as TDS; 6/6. It is filed as functional, Mus musculus. The gist of the method: as §4
Data set [24] deals with P388. Kind of data set: In vivo activity against P388 Lymphocytic Leukemia in CD2F1 mice at the dose of 12.5 mg/kg, activity expressed as KE. Format: functional, Mus musculus.
Data set [25] concerns P388. Kind of data set: In vivo activity against P388 Lymphocytic Leukemia in CD2F1 mice at the dose of 50 mg/kg, activity expressed as KE. It is filed as functional, Mus musculus.
The test system of data set [26] is P388. Briefly: In vivo activity against P388 Lymphocytic Leukemia in CD2F1 mice at the dose of 12.5 mg/kg, activity expressed as % T/C. It is filed as functional, Mus musculus. The gist of the method:
as §4

The subject of data set [27] is P388. Kind of data set: In vivo activity against P388 Lymphocytic Leukemia in CD2F1 mice at the dose of 25 mg/kg, activity expressed as % T/C. Format: functional, Mus musculus. The gist of the method: as §4
Data set [28] in a line: Half life at the buffer concentration of 0.02 M. It is filed as ADME. The gist of the method: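 α-Fluoropyridinium hydrolysis to pyridone in phosphate buffer at 0.02, 0.05 or 0.10 M, pH 6.5 or 8.0, ionic strength […] °C. Pyridinium UV absorbance maximum followed with time to give pseudo-first-order kobs and half-life.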
A short description of data set [29]: Half life at the pH 6.5. Format: ADME. The note with it: buffer.
Data set [30] concerns MX1. Briefly: In vivo activity against murine MX-1 tumor system at the dose of 75 mg/kg, activity expressed as TDS; 4/6. Format: functional, Mus musculus.
Data set [31] can be described thus: In vivo activity against murine M5076 tumor system at the dose of 25 mg/kg, activity expressed as KE. Format: functional, Mus musculus. The gist of the method:
as §3

A short description of data set [32]: In vivo activity against murine M5076 tumor system at the dose of 50 mg/kg, activity expressed as %T/C. Format: functional, Mus musculus.
Data set [33] in a line: Half life at the concentration of 0.05 M.

“And” between values parts separate entries of the source, which are not always exact repeats. Equal entries are not always repeated.

One may read the half-life as the time in which the quantity being followed falls by half. A higher half-life goes with slow loss. By T/C is commonly meant the ratio of treated to control. For the compound `CC(C)NC(=O)OCc1c(COC(=O)NC(C)C)c(-c2ccn(C)c(=O)c2)n2c1CCC2`, the K obs is 0.0149 min⁻¹ in [1]; 0.0128 min⁻¹ in data set [2]; 0.0134 min⁻¹ in [3]; 0.013 min⁻¹ and 0.0124 min⁻¹ and 0.008 min⁻¹ in data set [4]. Further, the half-life in [5] was 53.5 min; in data set [6] it was 53.5 min; in data set [7] it was 22.8 min; in [8], 51.4 min; in data set [9], 53.5 min; in [10], 54.1 min. The compound also returned a half-life in data set [11] of 54 min. Further, the T1/2 in data set [6] was 55.89 min and 86.65 min. Moreover, the KE is given as -2.29 in data set [12], -1.79 in data set [14], -1.39 in data set [24] and -0.38 in data set [25]. The T/C in data set [13] came to 146%; in data set [15], 107%; in [16] it was 117%; in data set [20], 132%; in data set [26], 116%; in [27], 130%. Further, the TDS in data set [17], in data set [21], in data set [22] and in data set [23] was 6 each time. In addition, the BWD in data set [18] was -5.8 g; in data set [19], 1.8 g.

For the compound `CC(C)NC(=O)OCc1c(COC(=O)NC(C)C)c(-c2cc[n+](C)c(F)c2)n2c1CCC2.[I-]`, the half-life in data set [28] was found to be 52.5 min; in data set [5], 34.6 min; in data set [8] it was 158 min; in data set [29] it was 45.3 min; in data set [9], 20.5 min; in data set [10] it was 13.3 min. Besides, the TDS is recorded as 4 in [30], 6 in data set [21], 6 in data set [22] and 6 in data set [23]. Further, the KE in [31] is on record as -1.98; in [24], 0.75; in data set [25], 1.32. Further, the T/C in data set [32] stood at 118%; in data set [20], 157%; in data set [26] it was 149%; in data set [27], 141%. The same compound had a T1/2 in [33] of 96.2 min.

The values are drawn from ChEMBL document CHEMBL1124794, “Synthesis, chemistry, and antineoplastic activity of alpha-halopyridinium salts: potential pyridone prodrugs of acylated vinylogous carbinolamine tumor inhibitors” (J Med Chem, 1990).
